Tested on: Plasmodium falciparum
Experiment: In vitro antimalarial activity against ring stage of chloroquine-resistant Plasmodium falciparum W2 cultured in medium containing 10% human serum assessed as inhibition of parasite growth after 48 hrs by YOYO-1 dye based flow cytometry
Type: functional, organism-based
Details: W2, 48 h
Outline: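 Ring-stage microwell cultures were exposed to a range of compound concentrations for 48 h, with 0.1% DMSO maximum and in the no-inhibitor controls. Cells were fixed in 1% formaldehyde/PBS pH 7.4 for 48 h at room temperature, then stained with 1 nM YOYO-1 in 0.1% Triton X-100/PBS. Parasitemia was counted by flow cytometry, and IC50 obtained by nonlinear regression of % control parasitemia from duplicate experiments.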

Row | Compound | IC50 [nM]
1 | Cc1ccc2c(c1)C(=O)C(=O)N2Cc1cnnn1-c1ccnc2cc(Cl)ccc12 | > 5000
2 | O=C1C(=O)N(Cc2cnnn2CCNc2ccnc3cc(Cl)ccc23)c2ccc(F)cc21 | 2300
3 | O=C1C(=O)N(Cc2cnnn2-c2ccnc3cc(Cl)ccc23)c2ccccc21 | > 5000
4 | O=C1C(=O)N(Cc2cnnn2CCNc2ccnc3cc(Cl)ccc23)c2ccc(Cl)cc21 | 1370
5 | Cc1ccc2c(c1)C(=O)C(=O)N2Cc1cnnn1CCNc1ccnc2cc(Cl)ccc12 | 1630
6 | O=C1C(=O)N(Cc2cnnn2-c2ccnc3cc(Cl)ccc23)c2ccc(F)cc21 | > 5000
7 | O=C1C(=O)N(Cc2cnnn2CCCNc2ccnc3cc(Cl)ccc23)c2ccc(Br)cc21 | 1660
8 | O=C1C(=O)N(Cc2cnnn2CCCNc2ccnc3cc(Cl)ccc23)c2ccccc21 | 3850
9 | O=C1C(=O)N(Cc2cnnn2CCCNc2ccnc3cc(Cl)ccc23)c2ccc(Cl)cc21 | 1210
10 | O=C1C(=O)N(Cc2cnnn2-c2ccnc3cc(Cl)ccc23)c2ccc(Br)cc21 | > 5000
11 | O=C1C(=O)N(Cc2cnnn2CCNc2ccnc3cc(Cl)ccc23)c2ccccc21 | 3070
12 | Cc1ccc2c(c1)C(=O)C(=O)N2Cc1cnnn1CCCNc1ccnc2cc(Cl)ccc12 | 1300
13 | O=C1C(=O)N(Cc2cnnn2CCNc2ccnc3cc(Cl)ccc23)c2ccc(Br)cc21 | 1730
14 | O=C1C(=O)N(Cc2cnnn2-c2ccnc3cc(Cl)ccc23)c2ccc(Cl)cc21 | > 5000
15 | O=C1C(=O)N(Cc2cnnn2CCCNc2ccnc3cc(Cl)ccc23)c2ccc(F)cc21 | 1350

From ChEMBL document CHEMBL2331318, “Azide-alkyne cycloaddition en route to 1H-1,2,3-triazole-tethered 7-chloroquinoline-isatin chimeras: synthesis and antimalarial evaluation” (Eur J Med Chem, 2013)
